# Results as given in ChEMBL document CHEMBL4038313, “Expanding the Antiviral Spectrum of 3-Fluoro-2-(phosphonomethoxy)propyl Acyclic Nucleoside Phosphonates: Diamyl Aspartate Amidate Prodrugs” (J Med Chem, 2017).
# Legend:
# [1] = system: Human immunodeficiency virus 1; experiment: Antiviral activity against HIV-1 infected in human MT4 cells measured on day 5 post-infection by trypan blue dye staining-based method; format: functional, cell-based; conditions: Human immunodeficiency virus 1, MT4, 120 h
# [2] = system: Human immunodeficiency virus 2; experiment: Antiviral activity against HIV-2 infected in human MT4 cells measured on day 5 post-infection by trypan blue dye staining-based method; format: functional, cell-based; conditions: Human immunodeficiency virus 2, MT4, 120 h
# [3] = Cytotoxic activity against HEL cells assessed as reduction in cell proliferation after 3 days by coulter counting method; format: cell-based; conditions: human
# Procedure, shortened: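 HEL cells seeded at 5 × 10^3/well, grown 24 h, then given compound for 3 days at 37 °C. Cell number counted by Coulter counter. CC50 is 50% reduction of proliferation relative to untreated controls, read from graphic plots.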
# [4] = system: Human immunodeficiency virus 1; experiment: Antiviral activity against CXCR4-tropic HIV-1 NL4-3 infected in human PHA-stimulated PBMC assessed as inhibition of viral replication by measuring reduction in p24 antigen production preincubated with cells for 30 mins followed by viral infection measured on day 10 post infection in presence of IL-2 by ELISA; format: functional; conditions: Human immunodeficiency virus 1, NL4-3
# Procedure, shortened: (§1)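 PBMCs stimulated with 2 μg/mL PHA for 3 days at 37 °C, then 5 × 10^5 cells/ml preincubated 30 min at 37 °C with serial compound dilutions plus 2 ng/mL IL-2. Infected with 1500 pg/well HIV-1 BaL or 500 pg/well other isolates. IL-2 re-added on days 3 and 6. Supernatant p24 Ag measured by ELISA at day 10. EC50 is 50% inhibition of replication.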
# Human alphaherpesvirus 3 [5] = experiment: Antiviral activity against thymidine kinase expressing Varicella-Zoster virus Oka strain assessed as inhibition of plaque formation; format: functional; conditions: Human alphaherpesvirus 3, strain Oka vaccine
# Procedure, shortened: (§2)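 HEL fibroblast monolayers inoculated with 100 CCID50 HCMV (AD-169, Davis) or 20 PFU VZV (TK+ Oka, TK− 07-1). Adsorbed 1–2 h, inoculum removed, then incubated with compound dilutions. HCMV cytopathicity or VZV plaques scored once untreated infected controls reached completion. EC50 is 50% reduction. SI is CC50/EC50, and the potency ratio is the ratio of EC50s.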
# [6] = Cytotoxic activity against HEL cells assessed as alteration of cell morphology after 3 days by microscopic method; format: cell-based; conditions: human
# Procedure, shortened: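 HEL cells with compound; MCC is the lowest concentration giving microscopically detectable alteration of cell morphology.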
# [7] = Cytotoxicity against human PHA-stimulated PBMC assessed as cell viability by tetrazolium dye assay; format: cell-based
# [8] = system: Human immunodeficiency virus 1; experiment: Antiviral activity against CCR5 tropic HIV1 BaL infected in human PHA-stimulated PBMC assessed as inhibition of viral replication by measuring reduction in p24 antigen production preincubated with cells for 30 mins followed by viral infection measured on day 10 post infection in presence of IL-2 by ELISA; format: functional; conditions: Human immunodeficiency virus 1, BaL; procedure, shortened: as §1
# Hepatitis B virus = experiment: Antiviral activity against HBV ayw1 infected in human HepG2(2.2.15) cells assessed as reduction in viral replication by measuring extracellular viral DNA copy number after 6 days by real-time qPCR method; format: functional, cell-based; conditions: ayw1, HepG2 2.2.15, 144 h
# Procedure, shortened: (§3)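 HepG2.2.15 cells (two copies of HBV ayw1 genome), 1.5 × 10^4/well in DMEM with 2% FBS and 380 μg/mL G418. After 16–24 h, compound added in triplicate, medium with compound renewed at day 3. Supernatant collected at day 6, Pronase-treated, and extracellular HBV DNA measured by TaqMan qPCR (precore/core) against an HBV DNA standard curve. EC50/EC90 derived; CC50 by MTS uptake.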
# [9] = Selectivity index, ratio of CC50 for human TZM-bl cells to EC50 for CXCR4-tropic HIV-1 NL4-3 infected in human TZM-bl cells; format: toxicity, cell-based; conditions: read-out: Ratio CC50/EC50
# [10] = system: Human immunodeficiency virus 1; experiment: Antiviral activity against CXCR4-tropic HIV-1 NL4-3 infected in human TZM-bl cells assessed as inhibition of virus-induced cytopathic effect preincubated with cells for 30 mins followed by viral infection measured after 48 hrs in presence of p-24 HIV-1 Ag by luciferase reporter gene assay; format: functional, cell-based; conditions: Human immunodeficiency virus 1, NL4-3, TZM-bl
# Procedure, shortened: (§4)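 TZM-bl cells, 1 × 10^4 per well in DMEM with 10% FBS and 10 mM […], incubated 30 min at 37 °C with compound. Then HIV-1 NL4.3 (X4) or BaL (R5) added at 100 pg p24 Ag per well. After 48 h, cells lysed with luciferase substrate. Tat-induced luminescence read after 10 min dark incubation as a measure of replication.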
# Human betaherpesvirus 5 [11] = experiment: Antiviral activity against Human cytomegalovirus AD169 infected in HEL cells assessed as inhibition of virus-induced cytopathic effect; format: functional, cell-based; conditions: Human betaherpesvirus 5, AD169, HEL; procedure, shortened: as §2
# Human alphaherpesvirus 3 [12] = experiment: Antiviral activity against thymidine kinase deficient Varicella-Zoster virus 07-1 infected in HEL cells assessed as inhibition of plaque formation; format: functional, cell-based; conditions: Human alphaherpesvirus 3, 07-1, HEL; procedure, shortened: as §2
# [13] = Selectivity index, ratio of CC50 for human PHA-stimulated PBMCs to IC50 for CCR5 tropic HIV1 BaL infected in human PHA-stimulated PBMC
# [14] = Cytotoxicity against human TZM-bl cells assessed as cell viability by tetrazolium dye assay; format: cell-based
# Human betaherpesvirus 5 [15] = experiment: Antiviral activity against HCMV Davis strain infected in HEL cells assessed as inhibition of virus-induced cytopathic effect; format: functional, cell-based; conditions: Human betaherpesvirus 5, Davis; procedure, shortened: as §2
# [16] = Selectivity index, ratio of CC50 for human PHA-stimulated PBMC to IC50 for CXCR4-tropic HIV-1 NL4-3 infected in human PHA-stimulated PBMC
# [17] = system: Human immunodeficiency virus 1; experiment: Antiviral activity against CCR5 tropic HIV1 BaL infected in human TZM-bl cells assessed as inhibition of virus-induced cytopathic effect preincubated with cells for 30 mins followed by viral infection measured after 48 hrs in presence of p-24 HIV-1 Ag by luciferase reporter gene assay; format: functional, cell-based; conditions: Human immunodeficiency virus 1, BaL; procedure, shortened: as §4
# [18] = Cytotoxicity against human HepG2.2.15 cells assessed as cell viability by tetrazolium dye uptake assay; format: cell-based, HepG2 2.2.15
# Procedure, shortened: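 HepG2.2.15 cells (two integrated copies of HBV ayw1 genome) were seeded at 1.5 × 10^4 cells/well in DMEM with 2% FBS, 380 μg/mL G418, glutamine, antibiotics and nonessential amino acids. After 16−24 h, medium with various compound concentrations was added in triplicate and renewed on day 3. After 6 days of treatment, viability was read by MTS uptake and CC50 was calculated.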
# [19] = Selectivity index, ratio of CC50 for HepG2.2.15 cells to EC50 for HBV ayw1 infected in human HepG2(2.2.15) cells assessed as reduction in viral replication by measuring extracellular viral DNA copy; procedure, shortened: as §3
# [20] = Selectivity index, ratio of CC50 for human TZM-bl cells to EC50 for CCR5 tropic HIV1 BaL infected in human TZM-bl cells; format: toxicity, cell-based; conditions: read-out: Ratio CC50/EC50
# [21] = system: Human immunodeficiency virus 1; experiment: Selectivity ratio of EC50 for tenofovir-resistant CXCR4-tropic HIV-1 NL4-3 harboring reverse transcriptase K65R mutant infected in human MT4 cells to EC50 for CXCR4-tropic HIV-1 NL4-3 infected in human MT4 cells; format: functional
# Procedure, shortened: (§5)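 MT-4 cells, 1 × 10^4 per well, given compound dilutions and wild-type NL4-3 or K65R NL4-3. Virus titred to give 85–95% cell killing at day 6. Incubated 6 days at 37 °C, 5% CO2. Viability read by XTT at 450/650 nm. EC50 from CPE reduction and toxicity from uninfected drug wells, by four-parameter fit. Fold change is K65R EC50 over wild-type EC50.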
# [22] = system: Human immunodeficiency virus 1; experiment: Antiviral activity against CXCR4-tropic HIV-1 NL4-3 infected in human MT4 cells assessed as inhibition of virus-induced cytopathic effect after 6 days by XTT dye based assay; format: functional, cell-based; conditions: Human immunodeficiency virus 1, NL4-3, MT4, 144 h; procedure, shortened: as §5
# [23] = system: Human immunodeficiency virus 1; experiment: Antiviral activity against tenofovir-resistant CXCR4-tropic HIV-1 NL4-3 harboring reverse transcriptase K65R mutant infected in human MT4 cells assessed as inhibition of viral replication inhibition of virus-induced cytopathic effect after 6 days by XTT dye based assay; format: functional, cell-based; conditions: Human immunodeficiency virus 1, NL4-3, MT4, 144 h; procedure, shortened: as §5
# [24] = Cytotoxicity against human MT4 cells assessed as reduction in cell viability after 6 days by XTT tetrazolium dye-based assay; procedure, shortened: as §5
Compound,CC50 at 72 h [3] [µM],IC50 [4] [µM],EC50 (Human alphaherpesvirus 3 [5]) [µM],MCC at 72 h [6] [µM],CC50 [7] [µM],IC50 [8] [µM],EC50 (Hepatitis B virus) [µM],EC90 (Hepatitis B virus) [µM],selectivity ratio [9],EC50 [10] [µM],EC50 (Human betaherpesvirus 5 [11]) [µM],EC50 (Human alphaherpesvirus 3 [12]) [µM],Ratio CC50/IC50 [13],CC50 [14] [µM],EC50 (Human betaherpesvirus 5 [15]) [µM],Ratio CC50/IC50 [16],EC50 [17] [µM],CC50 [18] [µM],Ratio CC50/EC50 [19],selectivity ratio [20],also measured
Nc1nc(N)c2ncn(C[C@H](CF)OCP(=O)(O)O)c2n1,–,–,–,–,–,–,–,–,–,–,–,–,–,–,–,–,–,–,–,–,EC50 [1]: 4.3 µM; EC50 [2]: 4.6 µM
Nc1nc(O)c2ncn(C[C@@H](CF)OCP(=O)(O)O)c2n1,65.4,0.28,15.5,> 311,36.4,1.14,0.59,42.7,> 21,4.81,127,12.5,32,> 100,57,130,3.79,> 100,>169,> 26,–
Nc1nc2c(ncn2CC(CF)OCP(=O)(O)O)c(=O)[nH]1 (stereo not given),–,–,–,–,–,–,–,–,–,–,–,–,–,–,–,–,–,–,–,–,EC50 [1]: 5 µM; EC50 [2]: 5 µM
CCCCCOC(=O)C[C@H](NP(=O)(CO[C@@H](CF)Cn1cnc2c(N)ncnc21)Oc1ccccc1)C(=O)OCCCCC (stereo not given in full),7.47,0.026,3.81,157,36.1,0.33,1.06,16.9,269,0.14,> 31.4,8.24,109,37.6,> 31.4,>1388,0.11,33,31,342,–
CCCCCOC(=O)C[C@H](NP(=O)(CO[C@H](CF)Cn1ccc(N)nc1=O)Oc1ccccc1)C(=O)OCCCCC (stereo not given in full),74.7,–,3.15,163,–,–,41.9,> 100,< 1,> 69,0.76,1.32,–,69,2.02,–,> 69,46.3,1,< 1,–
Nc1ccn(C[C@@H](CF)OCP(=O)(O)O)c(=O)n1,> 356,–,71.1,> 356,–,–,> 100,> 100,> 2,41.9,143,71.1,–,> 100,27.1,–,68.5,> 100,1,> 1,–
C[C@H](Cn1cnc2c(N)ncnc21)OCP(=O)(O)O [TENOFOVIR ANHYDROUS],–,0.38,–,–,> 25,1.4,–,–,> 25,4,–,–,>18,> 100,–,>66,6.91,–,–,> 14,Ratio EC50 [21]: >16.7; EC50 [22]: < 0.06 µM; EC50 [23]: 0.1 µM; CC50 at 144 h [24]: > 20 µM
CC(C)OC(=O)OCOP(=O)(CO[C@H](C)Cn1cnc2c(N)ncnc21)OCOC(=O)OC(C)C.O=C(O)/C=C/C(=O)O [TENOFOVIR DISOPROXIL FUMARATE],–,0.08,–,–,14.6,0.22,–,–,–,–,–,–,66,–,–,182,–,–,–,–,Ratio EC50 [21]: 2.3; EC50 [23]: 11.3 µM; CC50 at 144 h [24]: > 20 µM
Cc1cn([C@H]2C[C@H](N=[N+]=[N-])[C@@H](CO)O2)c(=O)[nH]c1=O [ZIDOVUDINE],–,–,–,–,–,–,–,–,–,–,–,–,–,–,–,–,–,–,–,–,Ratio EC50 [21]: 1.3; EC50 [22]: 0.004 µM; EC50 [23]: 0.005 µM; CC50 at 144 h [24]: > 0.5 µM
